Screening data: PubChem BioAssay, several laboratories
HSF1 inhib = HSF1 inhibition; NIH3T3-HGL HSE-luciferase, MG132-induced, luminescence 8 h; active compounds read low; activity change, negative = inhibition, % at 7.5 µM (by protocol); 0.77% of 300,000 active; AID 2098;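 active = more than half of replicate wells show activity change below -50%, luminescence cut by over half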;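 note: luciferase reports HSF-1 transcriptional activity via heat shock element; 0% = median of DMSO wells and -100% = zero luminescence signal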
697 NFkB inh = inhibitors of the PMA/ionomycin-induced NF-kB reporter in 697 B cells. 697 B-cell NF-kB luciferase reporter, 16 h. inhibition, % at 4 µM. 0.33% of 330,000 active. AID 435022; in the data active = inhibition above about 35%
GPR7 antagonist = blocks human GPR7 receptor signaling; P48145; GPR7-expressing cells, fluorescence antagonist assay; inhibition, % at 4.4 µM; 1.1% of 290,000 active; AID 1861; in the data active = inhibition above about 16%, passing the limit was not always enough;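 note: cells stimulated with the agonist NPW; 0% = agonist with vehicle and 100% = vehicle without agonist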
Target sequence (P48145 whole entry, looked up): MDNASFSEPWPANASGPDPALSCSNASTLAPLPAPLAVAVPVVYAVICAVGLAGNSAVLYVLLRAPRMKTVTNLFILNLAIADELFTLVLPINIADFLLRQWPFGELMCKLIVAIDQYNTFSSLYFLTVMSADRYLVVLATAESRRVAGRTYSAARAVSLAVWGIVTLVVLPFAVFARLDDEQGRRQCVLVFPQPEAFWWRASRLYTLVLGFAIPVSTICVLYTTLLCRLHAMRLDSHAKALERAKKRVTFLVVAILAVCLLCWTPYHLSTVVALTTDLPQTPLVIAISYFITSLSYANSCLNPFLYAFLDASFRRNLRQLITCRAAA
HSF1 activator = increases HSF-1 driven luciferase reporter signal; NIH3T3-HGL HSF-1 luciferase reporter, MG132, 8 h; 100% = twice DMSO control signal; AID 504408; activation, % at 9 µM; 1.7% of 300,000 active;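 active = mean replicate activation of at least 50% with a set share of replicates each reaching 50%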;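 note: 0% = median of the neutral control wells and 100% = twice that signal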
Jurkat NFkB inh = lowers PMA/ionomycin-induced NF-kB signal in Jurkat cells; PMA/ionomycin-induced NF-kB luciferase reporter, luminescence; inhibition, % at 4 µM; 0.53% of 330,000 active; in the data active = inhibition above about 50%
T cruzi repl = blocks replication of Trypanosoma cruzi | inhibition, % (no concentration beside the values) | 1.4% of 300,000 active | AID 1885 | T. cruzi beta-gal in NIH3T3, luminescence, 90 h;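 active = mean inhibition across valid replicates above about 55%, limit read from the data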;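 note: signal also drops with host cell toxicity which is not excluded here; 0% = plate median of DMSO wells and 100% = zero luminescence signal; higher percent means less beta-gal luminescence so fewer parasites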
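Assay system: NIH/3T3 fibroblasts plus reporter T. cruzi. Amount: NIH/3T3 cells, 5,000 per well. Buffer or medium: DMEM, 2% fetal bovine serum. Doses: compound pinned at 50 nL/well, DMSO. Schedule: ≥90 h infection period, 3 h prior cell attachment. Signal: luminescent β-galactosidase signal after 60 min lysis. Read-out: parasite load inhibition, %.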
* = called active by the depositor. Most compounds without a hit are left out; they make up all but 4.8% or so of the library.

What do the screens show for `CC(=O)C1=C(C)OC(N)=C(C#N)C1c1cccc([N+](=O)[O-])c1` (stereo not given)?
HSF1 inhib: 1; 697 NFkB inh: -8; GPR7 antagonist: 33*; HSF1 activator: 2; Jurkat NFkB inh: -3; T cruzi repl: -1

How did CC(/C=N/NC(=O)c1cc(-c2ccccc2)nc2ccccc12)=C\c1ccco1 do in these assays?
HSF1 inhib: 19; 697 NFkB inh: -20; GPR7 antagonist: -2; HSF1 activator: 55*; Jurkat NFkB inh: -15; T cruzi repl: -37

What do the screens show for `CCC(C(=O)N1CCOCC1)n1nc(C)c2c(C)n(-c3ccccc3)nc2c1=O` (stereo not given)?
HSF1 inhib: 2; 697 NFkB inh: -4; GPR7 antagonist: -15; HSF1 activator: 0; Jurkat NFkB inh: 6; T cruzi repl: -10

What do the screens show for `COc1cccc(-c2noc(-c3cccnc3)n2)c1`?
HSF1 inhib: 16; 697 NFkB inh: -155; GPR7 antagonist: -12; HSF1 activator: 44; Jurkat NFkB inh: -90; T cruzi repl: -4

How did CC1(C)CC(=O)C2=C(C1)Nc1ccccc1NC2c1cccnc1 (stereo not given) do in these assays?
HSF1 inhib: -9; 697 NFkB inh: -19; HSF1 activator: -25; Jurkat NFkB inh: -7; T cruzi repl: 2

How did Cc1ccc(/C=N/n2nnnc2N)cc1 do in these assays?
HSF1 inhib: 5; 697 NFkB inh: -15; HSF1 activator: 30; Jurkat NFkB inh: -7; T cruzi repl: -10

What do the screens show for `CCOC(=O)C1(Cc2ccccc2C)CCCN(C(=O)CSC)C1` (stereo not given)?
HSF1 inhib: -5; GPR7 antagonist: -7; HSF1 activator: -27; T cruzi repl: -8

What do the screens show for `CCN1CCN(c2ccc(S(=O)(=O)N3CCCCC3)cc2NC(=O)Cc2ccccc2)CC1`?
HSF1 inhib: -6; 697 NFkB inh: -3; HSF1 activator: -6; Jurkat NFkB inh: 10; T cruzi repl: 45

How did O=C(CSc1nnc(-c2ccccc2F)n1C1CC1)Nc1cccnc1Cl do in these assays?
HSF1 inhib: 1; 697 NFkB inh: 17; GPR7 antagonist: 5; HSF1 activator: -8; Jurkat NFkB inh: 4; T cruzi repl: -2

Results for CC1CC(=O)N(c2ccc(NCCc3ccc(O)cc3)c([N+](=O)[O-])c2)C1=O (stereo not given) ?
HSF1 inhib: 0; 697 NFkB inh: -14; GPR7 antagonist: 0; HSF1 activator: 6; Jurkat NFkB inh: -7; T cruzi repl: -4

Results for COc1ccc(CNN2CCCCC2C(=O)Nc2ccc(OC)c(OCC(C)C)c2)cc1OC (stereo not given) ?
HSF1 inhib: -4; 697 NFkB inh: 15; GPR7 antagonist: -5; HSF1 activator: -9; Jurkat NFkB inh: -20; T cruzi repl: 57*

Results for N#CCCC(CCC#N)(CCC#N)c1cc[n+](CCc2ccccn2)cc1 ?
HSF1 inhib: 1; 697 NFkB inh: 6; HSF1 activator: -14; Jurkat NFkB inh: 13; T cruzi repl: -7

How did CN(CCc1ccccn1)Cc1ccc(Cl)c(Cl)c1 do in these assays?
HSF1 inhib: 4; 697 NFkB inh: 0; GPR7 antagonist: 6; HSF1 activator: 17; Jurkat NFkB inh: 0; T cruzi repl: 62*

What do the screens show for `CC(C)(C)OC(=O)NCCCC[C@H](NC(=O)c1nc[nH]c1C(=O)N[C@@H](CCCCNC(=O)OC(C)(C)C)C(=O)OC(C)(C)C)C(=O)OC(C)(C)C`?
HSF1 inhib: 7; 697 NFkB inh: 26; HSF1 activator: 5; Jurkat NFkB inh: 12; T cruzi repl: 43

How did CN(Cc1ccccc1)C(=O)COC(=O)CNS(=O)(=O)c1ccc2ccccc2c1 do in these assays?
HSF1 inhib: 2; 697 NFkB inh: -2; HSF1 activator: -19; Jurkat NFkB inh: -3; T cruzi repl: -14

How did Cc1ccc(NC(=O)c2cc(N3C(=O)C=CC3=O)ccc2N2CCOCC2)cc1 do in these assays?
HSF1 inhib: 0; GPR7 antagonist: -2; HSF1 activator: 2; T cruzi repl: 59*

Results for COc1ccc2[nH]c(=O)c(CN(C3CCCCC3)C(c3nnnn3Cc3ccco3)C(C)C)cc2c1 (stereo not given) ?
HSF1 inhib: 96; 697 NFkB inh: -9; GPR7 antagonist: 8; HSF1 activator: 119*; Jurkat NFkB inh: -10; T cruzi repl: 19

Results for Cc1ccc(OCc2nc(-c3ccccn3)no2)cc1 ?
HSF1 inhib: 41; 697 NFkB inh: -210; GPR7 antagonist: -16; HSF1 activator: 63*; Jurkat NFkB inh: -109; T cruzi repl: -3

How did CN(/C(=N\S(=O)(=O)c1ccccc1)c1ccccc1)c1ccc(O)cc1 do in these assays?
HSF1 inhib: 12; 697 NFkB inh: 4; GPR7 antagonist: -5; HSF1 activator: 59*; Jurkat NFkB inh: 9; T cruzi repl: -5

What do the screens show for `CN(CCOC(=O)c1ccc2c(c1)OCCO2)Cc1ccccc1`?
HSF1 inhib: 12; 697 NFkB inh: 13; GPR7 antagonist: 20*; HSF1 activator: 19; Jurkat NFkB inh: -21; T cruzi repl: -22

How did CCOC(=O)c1c(NC(=O)COC(=O)c2ccccn2)sc2c1CCC2 do in these assays?
HSF1 inhib: -1; 697 NFkB inh: 0; GPR7 antagonist: -13; HSF1 activator: -13; Jurkat NFkB inh: -22; T cruzi repl: 39

How did COc1ccc(Nc2ccc3c(c2)=NC2(CCCCC2)[N+]=3[O-])cc1 do in these assays?
HSF1 inhib: 58; 697 NFkB inh: -36; GPR7 antagonist: 1; HSF1 activator: 79*; Jurkat NFkB inh: 17; T cruzi repl: 58*

What do the screens show for `CCc1ccc(NC(=O)C2C3CCC(O3)C2C(=O)O)cc1` (stereo not given)?
HSF1 inhib: -70*; 697 NFkB inh: -15; GPR7 antagonist: 1; HSF1 activator: -74; Jurkat NFkB inh: -11; T cruzi repl: -26

How did COc1ccc(/C=N/n2c(C)nc3c([nH]c4ccccc43)c2=O)cc1CN1CCCC(C)(C)C1 do in these assays?
HSF1 inhib: -10; 697 NFkB inh: 7; GPR7 antagonist: -16; HSF1 activator: -9; Jurkat NFkB inh: -4; T cruzi repl: 34

What do the screens show for `O=C(N/N=C/c1ccc(Br)s1)c1ccc([N+](=O)[O-])cc1`?
HSF1 inhib: -16; 697 NFkB inh: 4; GPR7 antagonist: 4; HSF1 activator: -32; Jurkat NFkB inh: -11; T cruzi repl: 76*

What do the screens show for `CCOC(=O)c1c(C)[nH]c(C(=O)Cn2nnc(-c3ccccc3)n2)c1C`?
HSF1 inhib: -7; 697 NFkB inh: 21; GPR7 antagonist: 6; HSF1 activator: -13; Jurkat NFkB inh: 23; T cruzi repl: 4

What do the screens show for `COc1cccc(-c2nc(N3CC(C)CC(C)C3)c3ccccc3n2)c1O` (stereo not given)?
HSF1 inhib: -5; 697 NFkB inh: 3; GPR7 antagonist: -14; HSF1 activator: 2; Jurkat NFkB inh: -13; T cruzi repl: 55*

How did CCOC(=O)Nc1sc(C)nc1-c1ccccc1 do in these assays?
HSF1 inhib: -4; 697 NFkB inh: -11; GPR7 antagonist: 1; HSF1 activator: 8; Jurkat NFkB inh: -5; T cruzi repl: -21

What do the screens show for `OC(CNCC#Cc1ccccc1)c1ccccc1` (stereo not given)?
HSF1 inhib: -1; 697 NFkB inh: 8; GPR7 antagonist: -15; HSF1 activator: -7; Jurkat NFkB inh: -2; T cruzi repl: 0
